Source: PubChem
Diaph inh CS: counter-screen for diaphorase-based assays: diaphorase inhibitors and chemical oxidizers | inhibition, % at 20 µM | diaphorase resazurin-to-resorufin fluorescence, NADH, 16 min; bacterial (C. kluyveri) enzyme, not human | AID 1217 | 0.69% of 190,000 active;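 active = primary screen inhibition at 20 µM above a set limit, cut at about 50% in these data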
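material = Clostridium kluyveri diaphorase enzyme | amount = 0.14 U/mL diaphorase, enzyme working solution | schedule = incubation 16 min, room temperature | detection = fluorescence of resorufin formed from resazurin, Ex 544/Em 590 nm | benchmarks = positive control minus NADH, DMSO neutral control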
ROMK primary: modulates human ROMK potassium channel activity. P48048. Tet-inducible ROMK, thallium flux fluorescence; actives lie on both sides. B-score at 10 µM. 2% of 130,000 active;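 active = signal ratio slope over the read window, or its plate-corrected B-score, at least 3 SD from the plate mean, either direction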;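 note: B-score of the F/F0 ratio slope over 7 to 12 s after thallium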
Diaphorase act: diaphorase activation or chemical reduction counter-screen; AID 1229; Diaphorase/resazurin coupled assay, resorufin fluorescence, 16 min; stronger effect = higher value; 1 = vehicle wells, 0 = NADH-free wells; activation factor at 20 µM; 0.005% of 190,000 active;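 active = diaphorase activity raised at least twofold by the compound at 20 µM; inactive = activation factor below 2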
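Material: bacterial diaphorase enzyme (C. kluyveri); amount: enzyme 0.07 U/mL final; reagent: NADH substrate 0.114 mM plus resazurin dye 0.1 mM, final; doses: single compound dose of 20 µM, 1% DMSO final; timing: 16 min enzyme reaction, ambient temperature; measured by: fluorescence of resorufin, 544 nm excitation, 590 nm emission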
WT yeast gro inh: growth inhibition of WT yeast, mitochondrial fusion screen; mitochondrial fusion phenotypic screen, WT strain; inhibition, % at 10 µM; 2.1% of 190,000 active; in the data active = inhibition above about 58%; tested in S. cerevisiae
L major viab: reduces viability of Leishmania major promastigotes; resazurin fluorescence viability; inhibition, % at 10 µM; 9% of 200,000 active; AID 1063; in the data active = inhibition above about 50%;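 note: promastigotes grown with compound for 44 hours at 28 °C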
Cl transport mod: modulates chloride dependent transport by human KCC2. Q9H2X9. KCC2 cells, thallium flux FluoZin-2 fluorescence. 2.2% of 190,000 active. B-score of Tl+ flux slope (higher = more flux/activation; lower = inhibition) at 10 µM;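 active = thallium flux slope and its plate-corrected score both differing from the plate sample mean at a set confidence after two filtering rounds, in either direction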;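 note: slope of fluorescence scaled to starting intensity during 10 to 20 s after thallium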
Target sequence (Q9H2X9 whole entry, looked up): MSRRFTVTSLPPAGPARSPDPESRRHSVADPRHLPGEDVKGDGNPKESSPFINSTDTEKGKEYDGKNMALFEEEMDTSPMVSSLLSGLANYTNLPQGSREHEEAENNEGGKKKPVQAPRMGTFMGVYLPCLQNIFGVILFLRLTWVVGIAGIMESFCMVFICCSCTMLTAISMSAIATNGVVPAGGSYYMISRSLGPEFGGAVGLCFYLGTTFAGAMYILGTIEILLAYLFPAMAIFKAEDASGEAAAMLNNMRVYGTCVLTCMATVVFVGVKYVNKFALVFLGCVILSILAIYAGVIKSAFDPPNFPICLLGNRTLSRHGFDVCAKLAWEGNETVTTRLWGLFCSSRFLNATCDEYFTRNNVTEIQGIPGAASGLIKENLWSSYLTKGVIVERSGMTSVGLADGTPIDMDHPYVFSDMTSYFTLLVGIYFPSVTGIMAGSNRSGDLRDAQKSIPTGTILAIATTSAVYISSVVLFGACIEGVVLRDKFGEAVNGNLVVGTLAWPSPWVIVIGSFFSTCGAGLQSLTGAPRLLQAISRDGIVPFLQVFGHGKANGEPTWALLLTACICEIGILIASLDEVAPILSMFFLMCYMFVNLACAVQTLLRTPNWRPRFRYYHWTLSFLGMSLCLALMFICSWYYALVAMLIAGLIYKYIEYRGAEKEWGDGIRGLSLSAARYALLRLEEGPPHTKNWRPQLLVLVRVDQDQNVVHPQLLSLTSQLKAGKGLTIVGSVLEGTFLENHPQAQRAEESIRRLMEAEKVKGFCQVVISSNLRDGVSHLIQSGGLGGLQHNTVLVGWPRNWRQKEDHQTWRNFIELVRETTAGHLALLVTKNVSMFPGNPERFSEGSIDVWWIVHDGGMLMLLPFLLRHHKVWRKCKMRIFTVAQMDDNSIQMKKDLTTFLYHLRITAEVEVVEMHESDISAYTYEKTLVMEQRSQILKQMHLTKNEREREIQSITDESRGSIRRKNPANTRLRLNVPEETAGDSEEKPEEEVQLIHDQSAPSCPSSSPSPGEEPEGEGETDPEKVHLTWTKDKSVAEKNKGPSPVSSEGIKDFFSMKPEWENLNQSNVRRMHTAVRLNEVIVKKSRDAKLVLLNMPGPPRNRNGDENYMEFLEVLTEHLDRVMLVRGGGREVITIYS
Each line names hits and unclear results; the compound was inactive in the other large screens; ! = not confirmed by another sample. An excerpt weighted towards active compounds, which were near 12% of everything screened.

C=C(C)COc1ccc(-c2[nH]ncc2Oc2ccccc2OC)c(O)c1	L major viab 54.0 (no result: Cl transport mod)
CCCCNC(=O)CC(C(=O)N1CCc2ccccc21)n1ccnc1 (configuration not stated)	L major viab 88 (no result: WT yeast gro inh)
Cc1ccc(C)c(Nc2ncccc2C(=O)NCc2cccs2)c1	WT yeast gro inh 64
Fc1ccc(Cn2nnnc2C(c2ccc(Cl)cc2)N2CCSCC2)cc1 (configuration not stated)	L major viab 98.8 (no result: ROMK primary)
O=C1CN(C(=O)c2ccc(Br)o2)C(c2ccccc2)c2cc(Br)ccc2N1 (configuration not stated)	L major viab 69 (no result: ROMK primary)
COc1ccc(C(=O)N/C(=C\c2ccc3c(c2)OCO3)C(=O)NCCc2nc3ccccc3[nH]2)cc1	none
CCOc1cc(-c2c(C#N)c(N)nc3c2CCc2ccccc2-3)ccc1O	L major viab 90
Cc1ccc(NC(=O)CCNC(=O)c2ccco2)cc1	none
Cc1nn(-c2ccccc2)c(N2CCCC2)c1/C=N/NC(=O)c1ccccc1O	none
CC(C)c1ccc(S(=O)(=O)Nc2ccc(SC(F)F)cc2)cc1	WT yeast gro inh 85.0 (no result: ROMK primary)
O=C(Nc1cccc(Cl)c1)NC1(C(=O)NCc2cccs2)CCCCC1	L major viab 62 (no result: ROMK primary, Cl transport mod)
COc1ccccc1N1CCN(CC(O)COCCOc2ccc(Br)cc2)CC1 (configuration not stated)	none (no result: ROMK primary)
O=C(NC1CC1)C1=C[C@H](c2csc3ccccc23)C[C@H](OCCCCO)O1	L major viab 84.8 (no result: ROMK primary)
Cc1sc(NC(=O)c2ccco2)c(C(c2cccnc2)N2CCC(C)CC2)c1C (configuration not stated)	L major viab 91 (no result: ROMK primary, Cl transport mod)
Cn1c(/C(C#N)=C/C2CC=CCC2)nc2ccccc21 (configuration not stated)	L major viab 79 (no result: ROMK primary)
CSCCC(NC(=O)c1cc(C(C)(C)C)oc1C)C(=O)O (configuration not stated)	none (no result: ROMK primary)
Cc1nnc(NC(=O)c2ccc(S(=O)(=O)N(C)Cc3ccccc3)cc2)o1	L major viab 77 (no result: Cl transport mod)
CCCN1CCN(c2nc(-c3cccs3)nc3ccccc23)CC1	none
COC(=O)[C@@]1(Cc2ccc(OC)cc2)[C@@H]2C(=CC(=O)[C@H]2CC(=O)C(=O)N(C)C)CN1C(=O)c1ccccc1	L major viab 100
CC(C)(C)Nc1nc(N2CCCC2)nc(N2CCCC2)n1	L major viab 98 (no result: ROMK primary)
O=C(NCC(c1cccnc1)N1CCN(c2ccccc2F)CC1)c1ccco1 (configuration not stated)	L major viab 89.0 (no result: ROMK primary, Cl transport mod)
CCOc1ccc(C(=O)CCN2CCCCCC2)cc1	L major viab 100.2 (no result: ROMK primary)
Cc1ccc(/C=N/Nc2ccnc3cc(Cl)ccc23)c(C)c1	L major viab 100
CNc1nc(N/N=C/c2cc3c(cc2[N+](=O)[O-])OCO3)nc(Nc2ccccc2)n1	L major viab 65 (no result: ROMK primary)
COc1cc(NS(=O)(=O)c2ccc(Cl)cc2)c(C(=O)O)cc1OC	none
C[C@@H](C(=O)Nc1nc(-c2ccccn2)cs1)N1C(=O)C2CCCCC2C1=O (some centres not stated)	L major viab 100
Cc1ccc(NC(=O)/C(=C/c2cccs2)NC(=O)c2ccco2)c(C)c1	none
O=C(/C=C/c1ccccc1)Nc1cc(S(=O)(=O)N2CCOCC2)ccc1N1CCCC1	none (no result: ROMK primary)
Cc1cc(C)nc(SCC(=O)Nn2cnnc2)n1	none (no result: ROMK primary)
COCCn1c(-c2ccc(-c3ccc([N+](=O)[O-])cc3Br)o2)nc2c1c(=O)[nH]c(=O)n2CC(C)C	L major viab 73
CN(C)CCCNC(=O)C(=O)NCC1CCCO1 (configuration not stated)	none
COc1ccc(-n2nc(C(=O)O)c3ccccc3c2=O)cc1	none
COc1ccccc1CN(Cc1nc2ccccc2c(=O)[nH]1)S(=O)(=O)c1ccc2ccccc2c1	L major viab 89.7 (no result: ROMK primary)
CN1CCN(c2ccc(NC(=O)c3cccc(OCc4ccccc4)c3)cc2)CC1	L major viab 100
O=C(Nc1ccc(Cl)cc1)/C(=C/c1ccc([N+](=O)[O-])cc1)c1nc2ccccc2s1	L major viab 100
CC1=C/C(=N\OC(=O)/C=C/c2ccccc2)C(C)=CC1=O	L major viab 100.0
O=C(OCc1nnn(Cc2ccccc2)c1-c1c(COC(=O)c2ccccc2)nnn1Cc1ccccc1)c1ccccc1	none (no result: Diaph inh CS, ROMK primary, Diaphorase act, WT yeast gro inh, L major viab)
CCOC(=O)C1(Cc2cccc(OC)c2)CCN(Cc2cnc(SC)nc2)CC1	L major viab 82 (no result: Cl transport mod)
Cc1ccc2nc3c(cc(C(N)=S)c(=N)n3CCCOC(C)C)c(=O)n2c1	L major viab 86 (no result: ROMK primary, Cl transport mod)
CCOC(=O)c1c(C)nc2sc(C(=O)Nc3ccccc3)c(N)c2c1-c1ccc(OC)cc1	L major viab 97
COc1ccc(CCNC(=O)Cn2c([N+](=O)[O-])cnc2C)cc1OC	none
CCc1ccc(/C=C(/C#N)C(N)=S)s1	none
CCCCCc1cc(=O)oc2c(C(CCN3CCCCC3)c3ccc(OC)cc3)c(OC)cc(OC)c12 (configuration not stated)	none (no result: Diaph inh CS, ROMK primary, Diaphorase act, WT yeast gro inh, L major viab)
CC1CCN(C(c2ccc(N(C)C)cc2)c2nnnn2Cc2ccc(F)cc2)CC1 (configuration not stated)	none
N#C/C(=C\c1ccccc1[N+](=O)[O-])C(=O)NCc1ccccc1	none (no result: Diaph inh CS, ROMK primary, Diaphorase act, WT yeast gro inh, L major viab)
CCCCN(C(=O)CSc1nnc(-c2ccccc2OC)n1C)c1c(N)n(Cc2ccccc2)c(=O)[nH]c1=O	L major viab 60.9
COc1ccc(C(c2nnnn2Cc2ccccc2)N2CCN(c3nc4ccccc4s3)CC2)cc1 (configuration not stated)	L major viab 100.1 (no result: ROMK primary)
CCOc1ccc(CCNC(=O)c2cc3ccccn3n2)cc1OCC	none (no result: ROMK primary)
COc1ccc(CN(C(=S)Nc2ccccc2)C2CC(=O)N(c3ccc(F)cc3)C2=O)cc1 (configuration not stated)	L major viab 91 (no result: ROMK primary)
O=C(CSc1n[nH]c(=O)[nH]c1=O)N/N=C/c1ccccc1O	L major viab 100 (no result: ROMK primary)
Cc1cc(NC2CCCCC2)nc(NCc2ccccc2)n1	L major viab 97
O=C(Nc1ccc(Cl)cc1C(=O)NCc1cccnc1)c1ccc(Cl)cc1Cl	none (no result: ROMK primary)
O=C(CNC(=O)c1ccco1)OCC(=O)c1ccc2ccccc2c1	none (no result: ROMK primary)
CC(C)COc1ccc(CSCCNC(=S)Nc2ccccc2)cc1	WT yeast gro inh 76, L major viab 72 (no result: ROMK primary)
COC(=O)c1ccccc1S(=O)(=O)N1Cc2cc([N+](=O)[O-])ccc2Oc2ccccc21	L major viab 86
CC(C)c1ccc2c(c1)C(c1cccs1)=NNC(c1ccncc1)=N2	none
COc1ccc2nc(C)cc(SCC(=O)N/N=C/c3c(OC)ccc4ccccc34)c2c1	L major viab 71
CCCN(CCC)S(=O)(=O)c1ccc(C(=O)NCc2n[nH]c(=S)n2-c2ccc(Cl)c(Cl)c2)cc1	none
